Measured values as given in ChEMBL document CHEMBL1806492, “Generation of 'Unnatural Natural Product' library and identification of a small molecule inhibitor of XIAP” (Bioorg Med Chem, 2011).
pKi: −log10 of the molar value. Activity calls are given as the source filed them. The rule behind the calls is not given here. Residues, ends and D or L forms follow the SMILES beside them. *: point of attachment. Cbz = O=C(OCc1ccccc1)*; CH2F = FC*

Assays:
HeLa [1] = assay: Induction of sensitization of human HeLa cells to camptothecin-induced apoptosis assessed as induction DNA fragmentation at 160 nM after 24 hrs by propidium iodide-staining based FACS assay; type: functional, cell-based
How it was run: (§1)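 HeLa cells seeded at 1×10^5 cells/well and cultured overnight, then exposed to various concentrations of test compounds for 24 h. Nuclei stained with propidium iodide. Cell death measured by flow cytometry as DNA fragmentation, read as the sub-G1 population.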

HeLa [2] = assay: Induction of sensitization of human HeLa cells to staurosporine-induced apoptosis assessed as induction DNA fragmentation at 160 nM after 24 hrs by propidium iodide-staining based FACS assay; type: functional, cell-based; how it was run: as §1
[3] = target: E3 ubiquitin-protein ligase XIAP (Homo sapiens) (UniProt P98170); assay: Inhibition of human recombinant GST tagged XIAP expressed in Escherichia coli assessed as restoration of XIAP-mediated suppression of caspase-3 activity after 1 hrs using fluorogenic tetrapeptide Ac-DEVD-AFC substrate by caspase de-repression assay
E3 ubiquitin-protein ligase XIAP (Homo sapiens), sequence (P98170 whole entry, the tested form may be a part): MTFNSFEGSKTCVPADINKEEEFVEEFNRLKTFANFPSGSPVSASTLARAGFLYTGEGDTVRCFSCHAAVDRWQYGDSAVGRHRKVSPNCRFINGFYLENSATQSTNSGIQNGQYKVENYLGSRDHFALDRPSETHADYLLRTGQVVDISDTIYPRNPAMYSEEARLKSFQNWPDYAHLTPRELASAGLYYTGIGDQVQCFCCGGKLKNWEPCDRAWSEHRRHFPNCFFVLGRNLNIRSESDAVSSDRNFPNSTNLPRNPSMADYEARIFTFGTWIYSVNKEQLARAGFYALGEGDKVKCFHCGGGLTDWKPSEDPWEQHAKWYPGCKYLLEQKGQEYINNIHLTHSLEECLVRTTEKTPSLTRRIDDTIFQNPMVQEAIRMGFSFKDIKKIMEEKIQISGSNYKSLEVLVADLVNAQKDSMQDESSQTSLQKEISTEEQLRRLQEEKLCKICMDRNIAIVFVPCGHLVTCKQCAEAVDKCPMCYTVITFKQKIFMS

Caspase-3 (Homo sapiens) = target: T1, Caspase-3 (Homo sapiens) (UniProt P42574); assay: Effect on human caspase-3 activity at 10 uM in the absence of XIAP after 1 hrs using fluorogenic tetrapeptide Ac-DEVD-AFC as substrate
T1 sequence (whole entry): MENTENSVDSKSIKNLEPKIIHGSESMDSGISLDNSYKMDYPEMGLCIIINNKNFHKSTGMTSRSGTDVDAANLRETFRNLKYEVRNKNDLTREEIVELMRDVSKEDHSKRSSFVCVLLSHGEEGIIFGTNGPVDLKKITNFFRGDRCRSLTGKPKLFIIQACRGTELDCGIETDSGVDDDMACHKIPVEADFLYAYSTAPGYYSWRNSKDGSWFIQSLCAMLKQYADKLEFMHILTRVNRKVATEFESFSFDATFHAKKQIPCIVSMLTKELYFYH

[4] = target: E3 ubiquitin-protein ligase XIAP (Homo sapiens) (UniProt P98170); assay: Inhibition of human GST-tagged XIAP binding to active human caspase-3 at 3 uM after 1 hrs by GST pull-down assay
[5] = target: Protein kinase C alpha type (Homo sapiens, UniProt P17252); assay: Inhibition of [3H]PDBu binding to PKCalpha-C1A domain peptide
[6] = target: Protein kinase C beta type (Homo sapiens, UniProt P05771); assay: Inhibition of [3H]PDBu binding to PKCbeta-C1A domain peptide
Protein kinase C beta type, sequence (P05771 whole entry, the tested form may be a part): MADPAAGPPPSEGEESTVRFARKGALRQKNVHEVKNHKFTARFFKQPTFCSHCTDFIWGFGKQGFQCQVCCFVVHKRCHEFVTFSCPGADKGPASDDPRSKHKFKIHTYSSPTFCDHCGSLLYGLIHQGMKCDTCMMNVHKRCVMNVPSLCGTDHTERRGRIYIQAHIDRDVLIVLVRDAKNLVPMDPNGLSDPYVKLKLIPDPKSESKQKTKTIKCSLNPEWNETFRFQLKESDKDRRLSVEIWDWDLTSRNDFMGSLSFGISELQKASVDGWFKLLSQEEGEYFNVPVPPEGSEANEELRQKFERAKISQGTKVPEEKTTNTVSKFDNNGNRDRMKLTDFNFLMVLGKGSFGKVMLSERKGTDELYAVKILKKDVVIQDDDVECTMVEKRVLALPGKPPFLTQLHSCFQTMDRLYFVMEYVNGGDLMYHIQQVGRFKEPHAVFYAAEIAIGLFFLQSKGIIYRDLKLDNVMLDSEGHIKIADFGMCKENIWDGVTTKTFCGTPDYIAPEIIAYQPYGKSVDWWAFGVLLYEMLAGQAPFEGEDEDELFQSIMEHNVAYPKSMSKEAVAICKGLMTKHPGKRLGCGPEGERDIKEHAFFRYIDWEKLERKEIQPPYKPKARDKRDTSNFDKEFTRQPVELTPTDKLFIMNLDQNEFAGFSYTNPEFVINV

[7] = target: Protein kinase C gamma type (Homo sapiens, UniProt P05129); assay: Inhibition of [3H]PDBu binding to PKCgamma-C1A domain peptide
[8] = target: Protein kinase C delta type (Homo sapiens, UniProt Q05655); assay: Inhibition of [3H]PDBu binding to PKCdelta-C1B domain peptide
Protein kinase C delta type, sequence (Q05655 whole entry, the tested form may be a part): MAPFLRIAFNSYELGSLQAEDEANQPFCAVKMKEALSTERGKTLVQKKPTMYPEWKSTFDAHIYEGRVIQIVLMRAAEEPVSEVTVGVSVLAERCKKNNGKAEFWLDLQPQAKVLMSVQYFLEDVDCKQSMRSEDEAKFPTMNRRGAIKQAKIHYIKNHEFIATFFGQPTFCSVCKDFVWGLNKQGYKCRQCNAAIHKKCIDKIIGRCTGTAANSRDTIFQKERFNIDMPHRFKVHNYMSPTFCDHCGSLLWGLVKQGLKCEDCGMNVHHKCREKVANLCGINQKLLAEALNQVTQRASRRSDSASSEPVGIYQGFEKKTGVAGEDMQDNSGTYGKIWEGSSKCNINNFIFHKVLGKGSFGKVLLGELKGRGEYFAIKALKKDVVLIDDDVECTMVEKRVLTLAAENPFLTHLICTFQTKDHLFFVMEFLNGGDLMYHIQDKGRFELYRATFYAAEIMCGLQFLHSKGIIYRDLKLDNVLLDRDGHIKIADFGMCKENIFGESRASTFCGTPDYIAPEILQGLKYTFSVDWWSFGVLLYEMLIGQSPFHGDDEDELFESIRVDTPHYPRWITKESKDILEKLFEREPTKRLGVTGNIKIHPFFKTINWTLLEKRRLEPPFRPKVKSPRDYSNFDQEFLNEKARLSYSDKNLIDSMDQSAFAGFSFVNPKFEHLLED

[9] = target: T2, Protein kinase C epsilon type (Homo sapiens, UniProt Q02156); assay: Inhibition of [3H]PDBu binding to PKCepsilon-C1B domain peptide
T2 sequence (Q02156 whole entry): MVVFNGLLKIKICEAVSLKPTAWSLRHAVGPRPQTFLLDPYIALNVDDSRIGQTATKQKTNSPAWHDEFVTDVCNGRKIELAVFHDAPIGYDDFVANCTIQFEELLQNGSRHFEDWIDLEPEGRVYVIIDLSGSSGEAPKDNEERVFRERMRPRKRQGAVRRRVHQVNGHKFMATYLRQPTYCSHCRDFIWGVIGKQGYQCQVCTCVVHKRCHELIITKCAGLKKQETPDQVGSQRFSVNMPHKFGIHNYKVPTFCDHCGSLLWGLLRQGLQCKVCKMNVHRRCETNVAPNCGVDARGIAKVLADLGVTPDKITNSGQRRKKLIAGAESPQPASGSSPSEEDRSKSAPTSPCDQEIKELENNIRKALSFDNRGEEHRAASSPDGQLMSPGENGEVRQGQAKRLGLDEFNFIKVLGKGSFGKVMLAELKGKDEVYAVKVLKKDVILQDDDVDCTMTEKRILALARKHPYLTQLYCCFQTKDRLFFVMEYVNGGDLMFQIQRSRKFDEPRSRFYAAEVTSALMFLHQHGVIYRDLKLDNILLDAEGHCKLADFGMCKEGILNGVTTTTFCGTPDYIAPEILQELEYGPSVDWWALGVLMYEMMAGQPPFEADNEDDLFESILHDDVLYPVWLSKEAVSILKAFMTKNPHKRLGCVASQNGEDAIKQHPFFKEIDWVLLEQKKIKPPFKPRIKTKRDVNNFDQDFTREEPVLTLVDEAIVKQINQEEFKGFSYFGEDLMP

[10] = target: Protein kinase C eta type (Homo sapiens, UniProt P24723); assay: Inhibition of [3H]PDBu binding to PKCeta-C1B domain peptide
Protein kinase C eta type, sequence (P24723 whole entry, the tested form may be a part): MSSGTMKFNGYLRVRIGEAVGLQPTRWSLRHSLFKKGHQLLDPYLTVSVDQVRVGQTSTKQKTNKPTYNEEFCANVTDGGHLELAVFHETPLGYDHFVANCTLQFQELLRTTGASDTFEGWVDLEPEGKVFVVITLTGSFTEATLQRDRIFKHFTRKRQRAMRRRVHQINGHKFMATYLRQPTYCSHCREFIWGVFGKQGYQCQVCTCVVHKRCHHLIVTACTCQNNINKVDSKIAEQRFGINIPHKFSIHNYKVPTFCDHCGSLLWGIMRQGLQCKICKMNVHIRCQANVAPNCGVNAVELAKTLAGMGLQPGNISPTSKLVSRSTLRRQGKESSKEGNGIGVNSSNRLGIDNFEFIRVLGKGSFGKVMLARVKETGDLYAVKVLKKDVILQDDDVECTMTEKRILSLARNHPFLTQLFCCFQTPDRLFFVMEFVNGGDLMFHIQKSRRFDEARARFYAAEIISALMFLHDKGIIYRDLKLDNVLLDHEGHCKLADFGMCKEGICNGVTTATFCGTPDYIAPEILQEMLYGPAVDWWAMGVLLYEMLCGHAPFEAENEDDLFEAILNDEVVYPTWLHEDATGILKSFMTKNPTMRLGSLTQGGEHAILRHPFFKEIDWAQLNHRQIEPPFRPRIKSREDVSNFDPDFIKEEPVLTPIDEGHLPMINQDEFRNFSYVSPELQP

HeLa [11] = assay: Induction of sensitization of human HeLa cells to camptothecin-induced apoptosis at 10 uM after 48 hrs by trypan blue dye exclusion assay; type: functional, cell-based
How it was run: (§2)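 HeLa cells seeded at 2×10^4 cells/well, cultured overnight, then exposed to test compounds at various concentrations for 48 h. Viable cells counted by trypan blue dye exclusion.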

HeLa [12] = assay: Induction of sensitization of human HeLa cells to camptothecin-induced apoptosis assessed as induction DNA fragmentation at 10 uM after 24 hrs by propidium iodide-staining based FACS assay; type: functional, cell-based; how it was run: as §1
HeLa [13] = assay: Induction of sensitization of human HeLa cells to staurosporine-induced apoptosis assessed as induction DNA fragmentation at 10 uM after 24 hrs by propidium iodide-staining based FACS assay; type: functional, cell-based; how it was run: as §1
HeLa [14] = assay: Induction of sensitization of human HeLa cells to staurosporine-induced apoptosis at 10 uM after 48 hrs by trypan blue dye exclusion assay; type: functional, cell-based; how it was run: as §2
HeLa [15] = assay: Suppression of camptothecin-induced apoptosis in human HeLa cells assessed as reduction in DNA fragmentation at 100 uM after 24 hrs by propidium iodide-staining based FACS assay; type: functional, cell-based
How it was run: (§3)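 HeLa cells seeded at 1×10^5 cells/well, cultured overnight, treated with test compounds at various concentrations for 24 h. Nuclei stained with propidium iodide; cell death scored by flow cytometry as the sub-G1 (fragmented DNA) population.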

HeLa [16] = assay: Suppression of staurosporine-induced apoptosis in human HeLa cells assessed as reduction in DNA fragmentation at 100 uM after 24 hrs by propidium iodide-staining based FACS assay; type: functional, cell-based; how it was run: as §3

## CCCCCCCCCCCCCC(=O)O[C@@H]1[C@@H](C)[C@@]2(O)[C@@H](C=C(CO)C[C@]3(O)C(=O)C(C)=C[C@@H]23)[C@@H]2C(C)(C)[C@]12OC(C)=O
HeLa [1]
  Activity: inactive
HeLa [2]
  Activity: inactive

## C=C[C@@]1(C)CC[C@](C)(C(C)C)c2cc3c4c(c[nH]c4c21)CC(=O)NC(=O)[C@H](C(C)C)N3C
[3]
  inhibition: Active
Caspase-3 (Homo sapiens)
  inhibition: inactive
[4]
  inhibition: Active
[5]
  pKi: 6.22
[6]
  pKi: 6.14
[7]
  pKi: 6.18
[8]
  pKi: 7.06
[9]
  pKi: 6.32
[10]
  pKi: 6.44
HeLa [11]
  Activity: Active
HeLa [12]
  Activity: Active
HeLa [13]
  Activity: Active
HeLa [14]
  Activity: Active

## COC(=O)C[C@H](NC(=O)[C@H](C)NC(=O)[C@@H](NC(=O)OCc1ccccc1)C(C)C)C(=O)CF (Cbz-Val-Ala-Asp(OMe)-CH2F)
HeLa [15]
  Activity: inactive
HeLa [16]
  Activity: inactive

## C=C[C@]1(C)CC[C@@](C)(C(C)C)c2cc3c4c(c[nH]c4c21)C[C@@H](CO)NC(=O)[C@H](C(C)C)N3C
[3]
  inhibition: inactive
Caspase-3 (Homo sapiens)
  Activity: Active
[4]
  inhibition: inactive
HeLa [12]
  Activity: inactive
HeLa [13]
  Activity: inactive
